Here are results for four molecules from publication PMC11618768 (Scientific Reports, 2024).

In brackets after ≈: the same amount, converted by molar mass. Several values for one entry are separate records, joined by “and”; a condition that tells them apart may be missing. Equal values may be shown once.

For data set [1], the system named is B. subtilis. Conditions: cited from earlier work.
In data set [2] the test system is rabbit red blood cells (RBCs). As to the kind of experiment: In vitro hemolysis assay. The format is cell-based. To be noted: 1 h, rabbit erythrocytes. Summed up:
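Rabbit erythrocytes were exposed 1 h to test compound at 1/2×, 1× and 2× MIC. After centrifugation, supernatants were read spectrophotometrically at 570 nm and photographed. PBS served as negative control, and a positive control was included. n = 3.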

The test system of data set [3] is LO2 cells. As to the kind of experiment: Cell viability assay using MTT. The format is cell-based. Summed up: (§1)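 Cells were kept in RPMI 1640 with 10% FBS and 1% penicillin-streptomycin at 37 °C, 5% CO2. They were seeded at 1 × 10^5 cells/well and grown 24 h to about 80% confluence. After medium removal, test compound was added at final 0.78125–100.0 µg/mL (twofold series), with a 0.5% DMSO control. Exposure was 24 h or 48 h, then MTT for 4 h, A490. Three repeats; IC50 derived.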

For data set [4], the system named is MRSA-244288. As to the kind of experiment: MIC and MBC, broth dilution. The format is cell-based, Methicillin-resistant Staphylococcus aureus. To be noted: MRSA-244,288, clinical isolate. The method, boiled down:
(§2)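 Strains were grown from LB agar colonies in LB (180 rpm, 37 °C, 12 h), then diluted 1:100 and grown 3 h to log phase. The inoculum was adjusted to 1 × 10^6 CFU/mL for 96-well broth dilution, 37 °C, 18 h. MIC was the lowest concentration without visible growth. For MBC, 100.0 µL per well was plated on MHA (37 °C, 16–20 h); MBC was the lowest concentration without colonies.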
A general note: Broth dilution looks for growth in wells or tubes with falling amounts of substance.

Data set [5] relates to MRSA (ATCC 433000). As to the kind of experiment: Time-kill assay. Conditions: 24 h. The format is cell-based, Methicillin-resistant Staphylococcus aureus. Summed up: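 MRSA grown to log phase in LB (37 °C, 180 rpm) and adjusted to 1 × 10^6 CFU/mL. Incubated in 24-well plates with test compound at 0, 1/2×MIC or MIC for 24 h at 37 °C. Sampled every 2 h, with absorbance read at 570 nm.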

Data set [6] relates to MRSA-244268. As to the kind of experiment: MIC and MBC, broth dilution. The format is cell-based, Methicillin-resistant Staphylococcus aureus. Conditions: MRSA-244,268, clinical isolate. Summed up:
as §2

For data set [7], the system named is P. notatum. To be noted: cited from earlier work.
The subject of data set [8] is MRSA-244862. In words: MIC and MBC, broth dilution. The format is cell-based, Methicillin-resistant Staphylococcus aureus. To be noted: MRSA-244,862, clinical isolate. Summed up:
as §2

Data set [9] relates to MRSA-244358. As to the kind of experiment: MIC and MBC, broth dilution. The format is cell-based, Methicillin-resistant Staphylococcus aureus. Conditions: MRSA-244,358, clinical isolate. The method, boiled down:
as §2

Data set [10] relates to MRSA (ATCC 433000). In words: Scanning electron microscopy. The format is cell-based, Methicillin-resistant Staphylococcus aureus. To be noted: 2×MIC, 12 h. Summed up: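 Log-phase MRSA exposed to test compound at 2×MIC for 12 h at 37 °C, with untreated cells as blank control. Cells were washed three times in PBS […]. They were fixed in 2.5% glutaraldehyde plus 2% paraformaldehyde for 12 h, air-dried and imaged by scanning electron microscopy.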

Data set [11] relates to MRSA-244135. As to the kind of experiment: MIC and MBC, broth dilution. Conditions: MRSA-244,135, clinical isolate. The format is cell-based, Methicillin-resistant Staphylococcus aureus. The method, boiled down: as §2
Data set [12] deals with human KB carcinoma cells. To be noted: cited from earlier work.
Data set [13] relates to MRSA-244661. As to the kind of experiment: MIC and MBC, broth dilution. The format is cell-based, Methicillin-resistant Staphylococcus aureus. To be noted: MRSA-244,661, clinical isolate. The method, boiled down: as §2
Data set [14] has as its system HK-2 cells. As to the kind of experiment: Cell viability assay using MTT. The format is cell-based. Summed up: as §1
Data set [15] deals with HaCat cells. As to the kind of experiment: Cell viability assay using MTT. The format is cell-based. Summed up: as §1
Data set [16] deals with MRSA-244548. As to the kind of experiment: MIC and MBC, broth dilution. The format is cell-based, Methicillin-resistant Staphylococcus aureus. Conditions: MRSA-244,548, clinical isolate. Summed up:
as §2

Data set [17] relates to MRSA-244410. As to the kind of experiment: MIC and MBC, broth dilution. The format is cell-based, Methicillin-resistant Staphylococcus aureus. Conditions: MRSA-244,410, clinical isolate. Summed up: as §2
Data set [18] relates to MRSA strain (ATCC 43300). In words: MIC and MBC, broth dilution. The format is cell-based, Methicillin-resistant Staphylococcus aureus. Summed up: as §2
For data set [19], the system named is MRSA-244757. In words: MIC and MBC, broth dilution. The format is cell-based, Methicillin-resistant Staphylococcus aureus. Conditions: MRSA-244,757, clinical isolate. The method, boiled down:
as §2

Data set [20] has as its system MRSA. In words: Mouse skin infection model. The format is in vivo. Conditions: day 13; 2.0 µg/mL once daily, mice. The method, boiled down: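 SPF male and female mice (18.0–22.0 g) had dorsal fur shaved and both sides of the back scalded with a scaldometer. 20.0 µL log-phase MRSA (1.5-3 × 10^6 CFU/mL in sterile saline) went onto each wound, which was then covered with sterile gauze. Test compound or vancomycin (2.0 µg/mL, 20.0 µL) was applied topically once daily, and model mice got solvent. Wounds were photographed daily for 13 days, and H&E sections were taken on day 13 (n = 6).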

Data set [21] relates to MRSA-244425. As to the kind of experiment: MIC and MBC, broth dilution. The format is cell-based, Methicillin-resistant Staphylococcus aureus. Conditions: MRSA-244,425, clinical isolate. The method, boiled down:
as §2

Data set [22] concerns MRSA (ATCC 433000). As to the kind of experiment: SYTOX green and PI assay. The format is cell-based, Methicillin-resistant Staphylococcus aureus. Conditions: 1/2×, 2×MIC, 12 h. Summed up:
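Log-phase MRSA grown in LB at 37 °C, 180 rpm, adjusted to 1 × 10^6 CFU/mL. Exposed to test compound at 1/2×, 1× and 2×MIC for 12 h at 37 °C, then stained with SYTO 9 and PI for 30 min in the dark. Washed twice in PBS (pH 7.5, 0.1 M), then imaged by fluorescence microscopy: green marks viable cells, red marks dead cells.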

The test system of data set [23] is S. aureus. Conditions: cited from earlier work.
Data set [24] concerns MRSA. To be noted: cited from earlier work.
The subject of data set [25] is MRSA. Conditions: cited from earlier work. The source holds these as a separate data set.

`COC1=CC(=O)c2c(O)c3c(c(O)c2C1=O)O[C@]1(Oc2c(cc4cc(C)oc(=O)c4c2O)[C@@H](O)[C@@H]1O)[C@@H]3O` [Griseorhodin C]: the Inhibitory activity result in [1], in data set [7], in data set [12] and in data set [23] was “inhibitory activity” each time. For the same molecule, the Hemolysis rate in [2] (1/2 MIC) is 0.70%; in [2] (2×MIC), 2.13%; in data set [2] (MIC), 1.77%. Besides, the “Cell morphology under the microscope” value in data set [3] (50 ~ 100 µg/mL) was “the cell morphology remained normal and the arrangement was regular, and no fragmentation or cell death was observed”; in data set [14] (50 ~ 100 µg/mL), “the cell morphology remained normal and the arrangement was regular, and no fragmentation or cell death was observed”; in data set [15] (50 ~ 100 µg/mL), “the cell morphology remained normal and the arrangement was regular, and no fragmentation or cell death was observed”. In addition, the “IC50 (cell viability)” value in data set [3] (MTT, 48 h) stood at 156.2 µg/mL (≈ 297 µM); in [14] (MTT, 48 h), 86.32 µg/mL (≈ 164 µM); in [15] (MTT, 48 h) it was 59.27 µg/mL (≈ 113 µM). In addition, the MIC in data set [4] is 1 µg/mL (≈ 1.9 µM); in [6], 2 µg/mL (≈ 3.8 µM); in data set [8], 1 µg/mL (≈ 1.9 µM); in [9], 1 µg/mL (≈ 1.9 µM); in [11], 2 µg/mL (≈ 3.8 µM); in data set [13], 1 µg/mL (≈ 1.9 µM). The MIC was 0.5 µg/mL (≈ 0.95 µM) in [16]; 1 µg/mL (≈ 1.9 µM) in [17]; 1.0 µg/mL and 1 µg/mL in data set [18] (MRSA ATCC 43,300); 1 µg/mL (≈ 1.9 µM) in data set [19]; 1 µg/mL (≈ 1.9 µM) in data set [21]. Also, in data set [5] (1/2×MIC, vs control group), the “Inhibition of MRSA growth in time-kill curve” value is “some inhibition of MRSA growth compared to the control group”. Moreover, the “Bacteriostatic activity in time-kill curve compared with vancomycin” value in data set [5] (MIC) is given as “stronger bacteriostatic activity against MRSA than the clinically positive control drug, vancomycin”. Further, the “Morphological changes of MRSA by SEM” value in [10] is “the cell walls appeared wrinkled, the surfaces showed signs of damage, and cellular integrity was compromised”. For the same molecule, the “HE staining of skin wound” value in data set [20] is “fewer inflammatory cells, lower thickness, and better structural integrity of hair follicles and other structures compared to the Vancomycin-treated group”. Besides, in data set [22], the “LIVE/DEAD fluorescence (red dead, green viable cells)” value is given as “exhibits bactericidal effects against MRSA”.
As for 8-Methoxygriseorhodin C, in data set [24], the “MIC against MRSA” value is on record as 0.78 µg/mL.
Take 7,8-dideoxygriseorhodin C: in [25], the “Decrease in MIC on simultaneous treatment with oxacillin” value is on record as “approximately tenfold decrease in MIC”. Besides, in data set [25] (with oxacillin), the Combination index is listed as under 0.5.
For the molecule `CN[C@H](CC(C)C)C(=O)N[C@H]1C(=O)N[C@@H](CC(N)=O)C(=O)N[C@H]2C(=O)N[C@H]3C(=O)N[C@H](C(=O)N[C@H](C(=O)O)c4cc(O)cc(O)c4-c4cc3ccc4O)[C@H](O)c3ccc(c(Cl)c3)Oc3cc2cc(c3O[C@@H]2O[C@H](CO)[C@@H](O)[C@H](O)[C@H]2O[C@H]2C[C@](C)(N)[C@H](O)[C@H](C)O2)Oc2ccc(cc2Cl)[C@H]1O` [vancomycin, reference compound], in [18] (Staphylococcus aureus, ATCC43|ATCC43300|MRSA), the MIC was 1 µg/mL (≈ 0.69 µM).

A word on the MIC: it is the least concentration at which growth counts as inhibited.
